Screening data deposited in PubChem by Broad Institute.
XiGFP reactiv = activators of X-chromosome reactivation in mouse fibroblasts. XiGFP mouse fibroblasts, % GFP-positive cells imaging, 3 d; cells co-treated with 5-aza-dC sensitizer; scaled so ellipticine positive control = 100%. activation, % at 7.58 µM. 360,000 compounds, 0.055% hits. AID 743238;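 active = mean normalized replicate activation at least 10% and every replicate at or above 10%; inconclusive = only one of the two criteria met; inactive = mean below 10% and not all replicates reach 10%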;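 note: 0% = median of on-plate neutral control wells and 100% = ellipticine 6 µM median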
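System: 68-5-11 XiGFP fibroblast line | Buffer or medium: DMEM containing 5-aza-dC | Compound: Single point | Times: Compounds 3 days, fix/stain 15 min at room temperature | Benchmarks: Positive control ellipticine, 6 µM final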
dFosB act-1 = activators of mouse delta FosB homodimer | AID 493131 | 340,000 compounds, 0.99% hits | purified delta FosB, TAMRA-CDK5 oligo fluorescence polarization; percent of positive-control signal above neutral wells | P13346 | activation, % at 25 µM;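 active = mean activation above about 17%, with every replicate also reaching it, limit read from the data, passing the limit was not always enough; inconclusive = only one of the two conditions met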
SR-BI DiI-HDL act = activators of SR-BI mediated HDL lipid uptake; CHO ldlA[mSR-BI] cells, DiI-HDL uptake fluorescence, 3 h; 100 = double the neutral-control signal; activation, % at 12.5 µM; 320,000 compounds, 0.096% hits; AID 504775;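 active = mean replicate activation of at least 60% and every replicate at or above 60%; inconclusive = mean or all-replicate condition met, but not both; inactive = mean below 60% and not all replicates reaching 60%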;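 note: 0% = median plate neutral-control signal and 100% = twice that signal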
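material = CHO ldlA[mSR-BI] cells | medium = Ham's F12 with 0.5% BSA, HEPES 25 mM, pH 7.4 | reagent = fluorescent DiI-HDL, 10 µg/mL final | compound dosing = single-point compound dose | incubation = 3 h, 37 °C | measured by = bottom-read fluorescence, 550/595 nm | measure = HDL uptake via cellular fluorescence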
PvdQ inh = blocks Pseudomonas aeruginosa PvdQ acylase activity; purified PvdQ acylase, fluorescence plate reader; inhibition, % at 10 µM; 340,000 compounds, 0.063% hits; AID 488965; in the data active = inhibition above about 30%, passing the limit was not always enough; inconclusive = no clear call, values can overlap the other calls;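 note: 0% = vehicle neutral wells and 100% = reference inhibitor wells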
SR-BI DiI inh = inhibitors of mouse SR-BI mediated HDL lipid uptake. AID 488896. inhibition, % at 12.5 µM. 320,000 compounds, 0.96% hits. ldlA[mSR-BI] CHO cells, DiI-HDL uptake fluorescence, 3 h;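 active = mean replicate inhibition of at least 70% and a set share of replicates each scoring 70 or more; inconclusive = meets just one of the two criteria; inactive = fails both criteria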;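 note: 0% = median of neutral control wells and 100% = median of positive control wells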
Target sequence (Q61009 whole entry, looked up): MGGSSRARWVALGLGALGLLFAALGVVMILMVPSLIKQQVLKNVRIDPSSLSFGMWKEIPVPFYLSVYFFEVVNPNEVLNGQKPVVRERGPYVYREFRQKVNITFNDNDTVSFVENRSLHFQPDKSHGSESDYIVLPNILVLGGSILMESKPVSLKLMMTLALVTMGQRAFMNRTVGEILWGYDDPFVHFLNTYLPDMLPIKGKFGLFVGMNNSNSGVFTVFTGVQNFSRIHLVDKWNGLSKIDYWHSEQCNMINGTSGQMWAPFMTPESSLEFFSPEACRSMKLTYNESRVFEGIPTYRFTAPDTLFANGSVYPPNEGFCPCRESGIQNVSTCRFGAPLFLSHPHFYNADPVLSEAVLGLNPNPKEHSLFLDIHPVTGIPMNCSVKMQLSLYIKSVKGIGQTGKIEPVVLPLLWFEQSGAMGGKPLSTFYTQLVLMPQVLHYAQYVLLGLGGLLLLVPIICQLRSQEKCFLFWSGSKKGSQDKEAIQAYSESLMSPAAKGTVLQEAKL
Ecoli rRNA inh = inhibitors of bacterial rRNA selective over humanized ribosomes; E. coli WT GFP vs humanized-ribosome RFP mutants, fluorescence, 24 h; hits give low values; DMSO median 0, no signal -100; GFP signal change (wild-type ribosome), % (no concentration beside the values); 350,000 compounds, 1.6% hits;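 active = significant combined selectivity score with lowered wild-type GFP, culture density cut under 30%, mutant RFP and density less affected; inactive = any of these conditions unmet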
dFosB act-2 = delta FosB (mouse) homodimer activation; 2,400 tested, under 10 active; purified delta FosB, TAMRA-CDK5 oligo fluorescence polarization; normalised: neutral wells 0, positive control 100; shares compounds with dFosB act-1; activation, % at 24.9 µM;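 active = highest replicate activation at or above 34% and every replicate reaching that threshold; inconclusive = meets only one of the two criteria; inactive = meets neither criterion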;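 note: higher polarization means more probe DNA bound by delta FosB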
* = called active by the depositor; u = inconclusive; x = no result shown. Sampled rows, rich in hits. Any-hit rate of the full collection: about 2.6%.

SMILES | XiGFP reactiv | dFosB act-1 | SR-BI DiI-HDL act | PvdQ inh | SR-BI DiI inh | Ecoli rRNA inh | dFosB act-2
COc1cc2c(cc1OC)-c1cc3ccc(OC)c(OC)c3c[n+]1CC2 | -0.1 | 28.1* | -11.8 | 13.7 | 11.8 | x | -3.0
NC(=O)COC(=O)c1oc2ccccc2c1CSc1ccc(Cl)cc1 | 0.0 | 17.5* | -4.8 | -2.0 | 4.8 | 3.3 | 4.8
CCC(=O)Nc1nnc(SCc2cccc(F)c2)s1 | 0.0 | 0.3 | 22.6 | -2.5 | -22.6 | 10.9 | x
O=C(NNC1=NS(=O)(=O)c2ccccc21)c1ccccc1 | 0.2 | 3.6 | x | -8.0 | x | 6.7 | x
CCN(CC)C(=O)COc1ccc(CC(=O)O)cc1OC | x | 0.2 | 0.6 | 1.8 | -0.6 | x | x
COc1cccc(C(=O)Nc2nnc(SCC(=O)NC3CCCC3)s2)c1 | 0.3 | 22.0* | -2.6 | -1.0 | 2.6 | 3.1 | 2.7
COc1cc2c(cc1NC(=O)Nc1ccccc1)oc1ccccc12 | x | 19.2* | -89.4 | -11.9 | 89.4* | x | 5.0
Cc1cc(C)cc(NC(=O)CSc2nnc(NC(=O)C3CC3)s2)c1 | 0.2 | 28.2* | 3.7 | -6.0 | -3.7 | 7.8 | -2.4
Fc1ccc(SCCc2ccncc2)cc1 | x | -2.1 | 13.8 | 3.9 | -13.8 | x | x
Cc1cc(NC(=O)CSc2nnc(NCc3ccccc3)s2)no1 | 0.1 | 21.5* | x | -13.6 | x | 8.2 | -0.3
O=C(CCS(=O)(=O)Cc1ccccc1F)NCc1ccccc1Cl | 0.0 | 18.4* | -4.7 | -5.4 | 4.7 | 11.4 | -1.9
Cc1ccc(OCC(=O)N/N=C/c2ccco2)cc1 | x | -2.2 | -21.5 | 1.3 | 21.5 | -0.1 | x
O=C(Nc1ccccc1)c1cccc(N2C(=O)C3C4C=CC(C5CC45)C3C2=O)c1 (stereo not given) | 0.0 | -16.5 | -17.9 | -9.0 | 17.9 | -13.0 | x
O=C(/C=C/c1ccc(F)cc1)NC(=S)N1CCOCC1 | 0.0 | 5.2 | 2.0 | -1.2 | -2.0 | 11.0 | x
CCC(C)NC(=O)c1cc(CC(C)C)on1 (stereo not given) | -0.1 | -2.8 | 10.3 | -15.1 | -10.3 | -2.8 | x
O=C(O)c1cccc(CSc2nc(-c3ccccc3)cc(C(F)(F)F)n2)c1 | 0.0 | -12.1 | 5.6 | -22.4 | -5.6 | -56.3 | x
O=C(CSc1nnc(-c2ccccc2F)n1C1CC1)Nc1ccc2[nH]c(=O)[nH]c2c1 | 0.1 | -1.6 | x | 2.8 | x | -2.1 | x
O=C(/C=C/c1ccccc1)NC(NC(=S)Nc1ccc(Cl)cc1)C(Cl)(Cl)Cl (stereo not given) | x | 23.9* | -30.8 | -10.4 | 30.8 | x | -2.0
CCC(=O)Nc1sc(Cc2ccccc2)c(C)c1C(N)=O | 0.6 | 5.8 | -1.9 | 14.2 | 1.9 | -51.0 | x
CCOC(=O)c1sc(-c2ccccc2)cc1N | x | 1.0 | 3.0 | -7.0 | -3.0 | x | x
CCn1c(N)c(C(=O)NCc2cccnc2)sc1=S | x | -4.9 | -1.8 | -11.0 | 1.8 | x | x
COc1ccc(CCNC(=O)c2nnn(CC(=O)Nc3c(C)cc(C)cc3C)c2N)cc1OC | 0.0 | 80.5* | -36.1 | -7.8 | 36.1 | 2.8 | 3.3
c1ccc(CSc2nnc(-c3c[nH]c4ccccc34)o2)cc1 | x | 20.0* | 12.5 | 1.6 | -12.6 | x | 6.0
COc1ccc(S(=O)(=O)N2CCCCC2)cc1NC(=O)c1ccc(=O)[nH]c1 | 0.0 | -15.9 | -6.7 | -6.0 | 6.7 | 6.6 | x
Cc1cc([N+](=O)[O-])c(C)cc1-c1ccc(/C=N/NC(=O)Cn2nnnc2N)o1 | 0.5 | 33.1* | -0.6 | 1.2 | 0.6 | 16.9 | 6.3
SMILES | XiGFP reactiv | dFosB act-1 | SR-BI DiI-HDL act | PvdQ inh | SR-BI DiI inh | Ecoli rRNA inh | dFosB act-2
COc1ccc(NS(=O)(=O)c2cc(NC(=O)c3cc(=O)c4ccccc4o3)ccc2OC)cc1 | 0.0 | 48.0* | -52.4 | -1.5 | 52.4 | x | 5.6
COc1ccc2oc(C(=O)OCC(=O)Nc3cc(S(=O)(=O)N4CCOCC4)ccc3C)c(C)c2c1 | 0.1 | 38.0* | -43.5 | 6.3 | 43.5 | 3.8 | 3.1
CC/C(C)=N/Nc1ccc(S(=O)(=O)N2CCCC2)cc1[N+](=O)[O-] | 0.1 | -9.7 | -10.9 | -5.8 | 10.9 | 7.5 | x
C/C(=N\NS(=O)(=O)c1c(C)cc(C)cc1C)c1ccncc1 | -0.1 | -3.1 | -17.8 | -2.1 | 17.8 | 7.6 | x
O=C(Nc1ccc(-n2ccc(C(F)(F)F)n2)cc1)Nc1cccc(Cl)c1 | 0.2 | 28.7* | -25.5 | 2.3 | 25.5 | -50.9* | 5.9
Cc1ccn2c(=O)nc(SCC(=O)c3ccccc3)nc2c1 | 0.3 | -11.4 | 10.3 | 2.0 | -10.3 | 3.8 | x
CCc1ccccc1NC(=O)CCc1nc(-c2ccc(C)cc2)no1 | x | 20.5* | 14.8 | -1.7 | -14.8 | x | 7.6
CCOC(=O)c1ccc(NC(=S)N2CCN(S(C)(=O)=O)CC2)cc1 | x | -5.2 | 11.1 | 15.1 | -11.1 | x | x
CCCn1nc(NC(=O)c2cccs2)c2cc3cc(OC)ccc3nc21 | x | -11.3 | -66.1 | 2.2 | 66.1 | x | x
O=C(CNC(=O)c1ccc(N2C(=O)c3ccccc3C2=O)cc1)OCC(=O)c1ccc(Cl)cc1 | 0.0 | 112.8* | -25.0 | -14.7 | 25.0 | 3.6 | 5.0
Nc1nnnn1CC(=O)N/N=C/c1cc([N+](=O)[O-])ccc1Cl | 0.0 | 2.4 | 33.2 | -6.4 | -33.2 | 18.1 | x
C=CCNCC#CCOc1ccc(OC)cc1 | x | 1.8 | 6.4 | 6.7 | -6.4 | x | x
CC(=O)c1sc(NC(=O)c2oc3ccc(F)cc3c2C)nc1C | -0.1 | 59.2* | -25.8 | -2.1 | 25.8 | 16.4 | -8.2
CCOc1ccc(NS(=O)(=O)c2ccc(C(=O)NCC(c3ccc(OC)cc3)N3CCCC3)cc2)cc1 (stereo not given) | -0.1 | 24.0* | 3.6 | -8.3 | -3.6 | -26.2 | 5.6
O=C1NCCCC2c3c(cc(Br)c(O)c3Br)OC12N1CCCCC1 (stereo not given) | x | -6.5 | 0.8 | -6.8 | -0.8 | x | x
Cc1ccc(S(=O)(=O)N2CCN(C(=O)C(Cc3ccccc3)NC(=O)c3ccccc3)CC2)cc1 (stereo not given) | 0.9 | 23.1* | -1.3 | -6.8 | 1.3 | 8.2 | 3.4
CCOc1ccc(OCC)c(NC(=O)c2nnn(CC(=O)Nc3cc(C)cc(C)c3)c2N)c1 | 0.1 | 60.9* | -26.0 | -16.4 | 26.0 | 2.0 | 8.1
